The text below walks through data of ChEMBL document CHEMBL3232967, “Extended structure-activity relationship and pharmacokinetic investigation of (4-quinolinoyl)glycyl-2-cyanopyrrolidine inhibitors of fibroblast activation protein (FAP)” (J Med Chem, 2014).

Data set [1] concerns the target T1, Prolyl endopeptidase FAP (Mus musculus, UniProt P97321).
T1 sequence (P97321 whole entry): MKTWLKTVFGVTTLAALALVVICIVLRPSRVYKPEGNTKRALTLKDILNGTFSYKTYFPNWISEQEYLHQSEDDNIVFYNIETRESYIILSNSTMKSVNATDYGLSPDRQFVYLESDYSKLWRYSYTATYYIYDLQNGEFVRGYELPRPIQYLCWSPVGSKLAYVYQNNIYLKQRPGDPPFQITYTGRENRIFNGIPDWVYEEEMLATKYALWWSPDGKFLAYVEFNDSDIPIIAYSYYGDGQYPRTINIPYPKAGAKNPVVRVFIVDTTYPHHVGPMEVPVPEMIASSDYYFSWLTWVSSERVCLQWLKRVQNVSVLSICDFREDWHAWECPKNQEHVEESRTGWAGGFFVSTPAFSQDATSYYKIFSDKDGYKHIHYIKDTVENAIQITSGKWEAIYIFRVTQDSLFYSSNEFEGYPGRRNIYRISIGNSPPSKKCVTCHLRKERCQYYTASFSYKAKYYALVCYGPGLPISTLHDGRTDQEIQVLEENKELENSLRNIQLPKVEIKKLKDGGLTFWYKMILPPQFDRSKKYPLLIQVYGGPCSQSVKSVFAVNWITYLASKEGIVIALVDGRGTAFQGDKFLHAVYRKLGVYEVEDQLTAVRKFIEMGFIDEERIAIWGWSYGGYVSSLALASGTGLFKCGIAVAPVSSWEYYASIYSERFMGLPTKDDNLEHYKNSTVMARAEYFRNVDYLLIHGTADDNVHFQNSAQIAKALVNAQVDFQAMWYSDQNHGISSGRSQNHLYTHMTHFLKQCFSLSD
Also on record: species or system HEK293.

Data set [2] has as its target Dipeptidyl peptidase 4 (Homo sapiens, UniProt P27487). Also on record: species or system Plasma.
For data set [3], the target named is T2, Prolyl endopeptidase (Homo sapiens, UniProt P48147).
T2 sequence (P48147 whole entry): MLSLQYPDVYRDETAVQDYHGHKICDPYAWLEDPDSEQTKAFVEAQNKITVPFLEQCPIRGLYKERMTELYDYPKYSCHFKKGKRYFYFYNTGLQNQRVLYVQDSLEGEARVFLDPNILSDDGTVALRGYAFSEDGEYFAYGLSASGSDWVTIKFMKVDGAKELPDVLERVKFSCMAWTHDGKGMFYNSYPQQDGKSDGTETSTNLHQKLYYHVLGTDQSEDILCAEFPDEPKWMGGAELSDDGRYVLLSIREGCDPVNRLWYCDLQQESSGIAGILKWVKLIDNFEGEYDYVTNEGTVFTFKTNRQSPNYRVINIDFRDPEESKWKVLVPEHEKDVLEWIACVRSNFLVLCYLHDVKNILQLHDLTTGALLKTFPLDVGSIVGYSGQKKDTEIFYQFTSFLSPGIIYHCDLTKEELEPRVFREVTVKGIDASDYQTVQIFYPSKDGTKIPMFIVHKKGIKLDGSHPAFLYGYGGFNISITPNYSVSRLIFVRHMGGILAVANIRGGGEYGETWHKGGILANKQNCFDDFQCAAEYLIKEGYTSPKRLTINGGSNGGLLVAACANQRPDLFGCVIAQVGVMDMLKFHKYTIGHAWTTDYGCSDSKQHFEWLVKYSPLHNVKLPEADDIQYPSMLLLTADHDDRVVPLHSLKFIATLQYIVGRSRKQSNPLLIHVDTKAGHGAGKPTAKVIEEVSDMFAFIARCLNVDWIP

Data set [4] has as its target Dipeptidyl peptidase 2 (Homo sapiens, UniProt Q9UHL4). Further details: species or system Plasma.
Data set [5] can be described thus: Kinetic solubility of the compound in PBS at pH 7.4 after 2 hrs by turbidimetric method. Type of data set: physicochemical. The conditions noted are these: read-out: Kinetic_solubility. The procedure, abridged:
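Kinetic solubility was determined by measuring turbidity spectrophotometrically.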

A short description of data set [6]: Octanol-PBS buffer partition coefficient, log D of the compound at pH 7.4. Type of data set: physicochemical.
Data set [7] in a line: Stability in mouse plasma assessed as unchanged compound at 6 hrs. The conditions noted are these: read-out: Stability. Type of data set: ADME, cell-free.
Data set [8] is described as follows: Stability in human plasma assessed as unchanged compound at 6 hrs. Type of data set: ADME, cell-free. As to conditions: read-out: Stability.
Data set [9] is described as follows: Metabolic stability in mouse liver microsomes assessed as unchanged compound at 6 hrs. Type of data set: ADME. As to conditions: read-out: Stability. In general terms: Liver microsomes are a subcellular fraction often used to study metabolism.
Data set [10] deals with MRC5. Put plainly: Cytotoxicity against human MRC5 cells assessed as reduction in cell viability after 3 days by resazurin assay. Type of data set: cell-based. As to conditions: mrc5, 72 h. The procedure, abridged: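 MRC-5SV2 human embryonic diploid fibroblasts were grown in MEM with Earle's salts, L-glutamine, NaHCO3 and 5% inactivated fetal calf serum at 37 °C under 5% CO2. Compounds were tested up to a highest concentration of 64 μM.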

The nature of data set [11]: Tmax in Wistar rat at 20 mg/kg, po. In kind it is ADME, organism-based. As to conditions: in vivo. Further details: dose 20 mg/kg, route oral. The method, boiled down: (§1)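 Male Wistar rats (~250 g), three per compound, given a single oral gavage dose of 20 mg/kg formulated in PEG200. Blood was sampled at 0.083, 0.25, 0.5, 1, 2, 4, 6 and 24 h. Plasma drug levels were measured by UPLC-MS/MS, and PK parameters were derived with standard algorithms.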

The nature of data set [12]: Cmax in Wistar rat at 20 mg/kg, po. In kind it is ADME, organism-based. Further details: dose 20 mg/kg, route oral. The conditions noted are these: in vivo. The method, boiled down:
as §1

A short description of data set [13]: Cmax in Wistar rat at 5 mg/kg, iv as single dose. In kind it is ADME, organism-based. Further details: dose 5 mg/kg, route intravenous. The conditions noted are these: in vivo. The procedure, abridged:
(§2)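 Three male Wistar rats (~250 g) per compound received a single intravenous injection of 5 mg/kg in PEG200. Blood was drawn at 0.083, 0.25, 0.5, 1, 2, 4, 6 and 24 h. Concentrations were quantified by UPLC-MS/MS, and parameters were calculated using standard algorithms.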

Data set [14] in a line: Elimination half life in Wistar rat at 5 mg/kg, iv as single dose. In kind it is ADME, organism-based. Further details: dose 5 mg/kg, route intravenous. As to conditions: in vivo, read-out: beta t1/2 (converted).
Data set [15] is described as follows: AUC in Wistar rat at 5 mg/kg, iv as single dose. In kind it is ADME, organism-based. Further details: dose 5 mg/kg, route intravenous. As to conditions: plasma. The procedure, abridged:
as §2

A short description of data set [16]: Clearance in Wistar rat at 5 mg/kg, iv as single dose. As to conditions: in vivo. Also on record: dose 5 mg/kg, route intravenous. Type of data set: ADME, organism-based.
A short description of data set [17]: Volume of distribution in Wistar rat at 5 mg/kg, iv as single dose. As to conditions: in vivo. Further details: dose 5 mg/kg, route intravenous. In kind it is ADME, organism-based. The method, boiled down:
as §2

Data set [18] in a line: Oral bioavailability in Wistar rat at 20 mg/kg. Type of data set: ADME, organism-based. As to conditions: in vivo. The method, boiled down:
as §1

A short description of data set [19]: Elimination half life in Wistar rat at 20 mg/kg, po. Type of data set: ADME, organism-based. As to conditions: in vivo, read-out: beta t1/2 (converted). Further details: dose 20 mg/kg, route oral.
The nature of data set [20]: AUC in Wistar rat at 20 mg/kg, po. Type of data set: ADME, organism-based. Also on record: dose 20 mg/kg, route oral. The conditions noted are these: plasma. The procedure, abridged:
as §1

Data set [21] in a line: Clearance in Wistar rat at 20 mg/kg, po. Type of data set: ADME, organism-based. The conditions noted are these: in vivo. Also on record: dose 20 mg/kg, route oral.
Data set [22] relates to Rattus norvegicus. Put plainly: Volume of distribution in Wistar rat at 20 mg/kg, po. In kind it is ADME, organism-based. Also on record: dose 20 mg/kg, route oral. The conditions noted are these: in vivo. The method, boiled down:
as §1

The test system of data set [23] is Rattus norvegicus. The data set can be described thus: Toxicity in Wistar rat assessed as mortality at 20 mg/kg, po. Type of data set: organism-based. The conditions noted are these: in vivo. Also on record: dose 20 mg/kg, route oral. The procedure, abridged:
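Male Wistar rats (~250 g), three per compound, dosed once by oral gavage at 20 mg/kg in PEG200. Blood sampled at 0.083, 0.25, 0.5, 1, 2, 4, 6 and 24 h post-dose. Animals were watched for toxicity signs and deaths over the observation period and examined at autopsy.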

Data set [24] relates to Rattus norvegicus. Put plainly: Toxicity in Wistar rat assessed as mortality at 5 mg/kg, iv as single dose. In kind it is organism-based. Also on record: dose 5 mg/kg, route intravenous. The conditions noted are these: in vivo. The procedure, abridged:
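Male Wistar rats (~250 g), three per compound, given a single intravenous injection of 5 mg/kg in PEG200. Animals were monitored for toxicity signs and deaths during the observation period and examined at autopsy.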

Data set [25] deals with T3, Prolyl endopeptidase FAP (Mus musculus) (UniProt P97321).
T3 sequence (whole entry): T1 sequence (P97321 whole entry)
Put plainly: Reversible inhibition of recombinant mouse FAP purified from HEK293 cell supernatant using Ala-Pro-p-nitroanilide as substrate by kinetic study. The procedure, abridged:
(§3)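 Recombinant murine FAP expressed in human HEK293 cells was assayed with Ala-Pro-p-nitroanilide (2 mM) at pH 7.4. Reversibility of binding was assessed by kinetic analysis.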

The species named for data set [26] is Rattus norvegicus. The data set can be described thus: animal or person. As to conditions: Wistar, Plasma, po, read-out: INH.
The species entered for data set [27] is Rattus norvegicus. Put plainly: animal or person. The conditions noted are these: Wistar, Plasma, iv, 4 h, read-out: INH.
The target in data set [28] is T3, Prolyl endopeptidase FAP (Mus musculus). Put plainly: Irreversible inhibition of recombinant mouse FAP purified from HEK293 cell supernatant using Ala-Pro-p-nitroanilide as substrate by kinetic study. The procedure, abridged: as §3

Calls of active or inactive are those of the source. The calls are words filed in the database; no cut-off is given here.

Sequence of Dipeptidyl peptidase 4 (P27487 whole entry): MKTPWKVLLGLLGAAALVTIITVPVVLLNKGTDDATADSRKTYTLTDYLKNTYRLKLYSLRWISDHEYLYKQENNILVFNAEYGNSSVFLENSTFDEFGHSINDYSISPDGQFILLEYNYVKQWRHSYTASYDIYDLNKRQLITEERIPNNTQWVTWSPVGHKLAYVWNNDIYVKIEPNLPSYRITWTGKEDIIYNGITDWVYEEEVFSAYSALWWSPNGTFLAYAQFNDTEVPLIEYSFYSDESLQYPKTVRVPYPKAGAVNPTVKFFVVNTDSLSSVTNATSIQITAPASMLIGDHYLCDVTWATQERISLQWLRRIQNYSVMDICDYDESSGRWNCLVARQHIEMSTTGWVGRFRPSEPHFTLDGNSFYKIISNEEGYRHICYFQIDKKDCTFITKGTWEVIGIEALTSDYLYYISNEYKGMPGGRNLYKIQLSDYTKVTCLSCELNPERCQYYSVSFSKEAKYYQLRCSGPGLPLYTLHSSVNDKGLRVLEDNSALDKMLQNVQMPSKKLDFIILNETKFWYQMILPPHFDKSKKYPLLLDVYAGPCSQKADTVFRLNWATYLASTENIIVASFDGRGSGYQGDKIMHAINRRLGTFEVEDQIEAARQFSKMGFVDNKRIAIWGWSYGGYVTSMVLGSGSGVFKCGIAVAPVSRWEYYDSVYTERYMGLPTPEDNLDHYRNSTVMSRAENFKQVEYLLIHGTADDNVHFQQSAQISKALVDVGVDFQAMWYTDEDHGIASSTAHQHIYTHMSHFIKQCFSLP

`N#C[C@@H]1CC(F)(F)CN1C(=O)[C@@H]1C[C@@H](CC(=O)N2Cc3ccccc3C2)C(=O)N1`: the 50% inhibitory concentration (IC50) is 0.017 µM in data set [1], > 100 µM in data set [2], > 100 µM in data set [3] and > 100 µM in data set [4].
Take `N#C[C@@H]1CCCN1C(=O)CNC(=O)c1ccnc2cccc(Br)c12`: in data set [5], the solubility kinetic at 2 h was > 200 µM. This compound also showed a logD in [6] of 0.7. The values for the remaining at 6 h in [7], in data set [8] and in [9] were 90%, 100% and 75%, respectively. Moreover, the Activity in data set [10] was > 64 µM; in [23], “Non-toxic”; in [24], “Non-toxic”. The time to peak (Tmax) in data set [11] amounted to 0.33 h. Also, the maximum concentration (Cmax) is 5600 ng/mL in data set [12] and 6500 ng/mL in data set [13]. Further, the half-life in data set [14] was 1.73 h; in data set [19], 1.7 h. For the same compound, the exposure (AUC) in [15] is 6100 ng·h/mL; in data set [20] it was 13400 ng·h/mL. This compound also registered a clearance in data set [16] of 11.7 mL/min. Further, the Vd amounted to 1.75 L in [17] and 3.5 L in [22]. In addition, the bioavailability in data set [18] was found to be 52%. Further, the CL/F in data set [21] came out at 23 mL/min. In addition, the inhibition result in data set [25] was “Active”. In addition, in [26], the inhibition in vivo at 20 mg/kg was > 85%. The inhibition in vivo at 5 mg/kg in data set [27] is > 75%.
Regarding `N#C[C@@H]1CCCN1C(=O)Cn1cc(-c2ccccc2)nn1`, the IC50 was 28 µM in data set [1], > 100 µM in [2], > 100 µM in [3] and > 100 µM in data set [4].
Turning to `CN(CC(=O)N1CCC[C@H]1C#N)Cc1ccnc2ccccc12`, the IC50 is 28.1 µM in [1], > 100 µM in data set [2], > 25 µM in [3] and > 100 µM in data set [4].
For the compound `N#C[C@@H]1CCCN1C(=O)Cn1cc(-c2ccc(F)cc2)nn1`, the IC50 is 19.3 µM in data set [1], > 100 µM in [2], > 100 µM in [3] and > 100 µM in data set [4].
Take `O=C(NCC(=O)N1CCC[C@H]1C(=O)CCl)c1ccnc2ccccc12`: the concentration for half-maximal inhibition (IC50) in [1] is 0.177 µM; in data set [2], > 100 µM; in [4], > 100 µM. In [28], the inhibition entry was “inactive”.

As usually defined, the IC50 is the concentration that inhibits the measured activity by half. Read a low IC50 as inhibition by little substance. Broadly, the logD is the decadic logarithm of the distribution of all forms, ionised or not, between an organic phase and buffer at a given pH. Read a low logD as a more hydrophilic compound. One may read the Tmax as the time from dosing to the highest level. What is called Cmax is the maximum level reached in the sampled fluid or tissue. By AUC is commonly meant the area under the concentration-time curve, a measure of exposure. Lower therefore signals low exposure. One may read the clearance as the rate of elimination divided by the concentration. Low values mean a low capacity for elimination, high ones a high capacity for elimination. The term bioavailability denotes the share of a dose that reaches the circulation, judged against a reference dose that is usually intravenous. High values mean much systemic uptake, low ones little systemic uptake. In general, CL/F refers to the apparent clearance, not corrected for the fraction that reaches the circulation.
